Source: ChEMBL document CHEMBL1135162, “Synthesis and evaluation of N-substituted 1,4-oxazepanyl Sordaricins as selective fungal EF-2 inhibitors” (2002)
≈ marks a conversion by molar mass, not a printed value.

What was measured:
Assay type in all cases: functional
Aspergillus fumigatus = test: Tested for in vitro antifungal activity against Aspergillus fumigatus ATCC 26430
Procedure, shortened: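 Mould grown in microplates in RPMI1640 buffered at pH 7.0, incubated at 30 °C. MIC is the lowest test-compound concentration that inhibits growth by 80%.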

Candida albicans [1] = test: Tested for in vitro antifungal activity against Candida albicans ATCC 24433
Procedure, shortened: (§1)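 Microplate growth assay in RPMI1640 medium buffered at pH 7.0, incubated at 35 °C. MIC is the lowest test-compound concentration that inhibits fungal growth by 80%.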

Candida albicans [2] = test: Tested for in vitro antifungal activity against Candida albicans ATCC 24433 in the presence of horse serum (20%)
Procedure, shortened: (§2)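 RPMI1640 medium buffered at pH 7.0, with 20% horse serum added for the incubation. Microplates incubated at 35 °C. MIC is the lowest concentration giving 80% inhibition of fungal growth.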

Candida albicans [3] = test: Tested for in vitro antifungal activity against Candida albicans ATCC 64550; procedure, shortened: as §1
Candida albicans [4] = test: Tested for in vitro antifungal activity against Candida albicans SANK51486; procedure, shortened: as §1
Candida albicans [5] = test: Tested for in vitro antifungal activity against Candida albicans SANK51486 in the presence of horse serum (20%); procedure, shortened: as §2
Candida albicans [6] = test: Tested for in vitro antifungal activity against Candida albicans TIMM3164; procedure, shortened: as §1
Candida parapsilosis = test: Tested for in vitro antifungal activity against Candida parapsilosis ATCC 90018; settings: Lodderomyces parapsilosis; procedure, shortened: as §1
Cryptococcus neoformans = test: Tested for in vitro antifungal activity against Cryptococcus neoformans TIMM1855
Procedure, shortened: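 Yeast grown in microplates in yeast nitrogen base buffered at pH 7.0, incubated at 35 °C. MIC is the lowest concentration inhibiting growth by 80%.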

Candida tropicalis = test: Tested for in vitro antifungal activity against Candida tropicalis ATCC750; procedure, shortened: as §1
Nakaseomyces glabratus = test: Tested for in vitro antifungal activity against Candida glabrata ATCC 90030; procedure, shortened: as §1

| Compound | MIC (Aspergillus fumigatus) [µg/mL] | MIC (Candida albicans [1]) [µg/mL] | MIC (Candida albicans [2]) [µg/mL] | MIC (Candida albicans [3]) [µg/mL] | MIC (Candida albicans [4]) [µg/mL] | MIC (Candida albicans [5]) [µg/mL] | MIC (Candida albicans [6]) [µg/mL] | MIC (Candida parapsilosis) [µg/mL] | MIC (Cryptococcus neoformans) [µg/mL] | MIC (Candida tropicalis) [µg/mL] | MIC (Nakaseomyces glabratus) [µg/mL] |
| --- | --- | --- | --- | --- | --- | --- | --- | --- | --- | --- | --- |
| C=C(C)CN1C[C@H](OCC23C[C@@H]4[C@H](C)CC[C@H]4C4(C=O)CC2C=C(C(C)C)C34C(=O)O)O[C@H](C)[C@@H](OC)C1 (stereo not given in full) | > 16 | 0.031 (≈ 0.0585 µM) | 0.5 | 0.031 (≈ 0.0585 µM) | 0.016 (≈ 0.0302 µM) | 0.25 | 0.031 (≈ 0.0585 µM) | > 16 | 0.25 (≈ 0.472 µM) | 0.125 (≈ 0.236 µM) | 0.25 (≈ 0.472 µM) |
| CO[C@H]1CN(Cc2ccc3c(c2)OCO3)C[C@H](OCC23C[C@@H]4[C@H](C)CC[C@H]4C4(C=O)CC2C=C(C(C)C)C34C(=O)O)O[C@@H]1C (stereo not given in full) | > 16 | 0.031 (≈ 0.0508 µM) | 1 | 0.031 (≈ 0.0508 µM) | 0.016 (≈ 0.0262 µM) | 0.5 | 0.031 (≈ 0.0508 µM) | > 16 | 2 (≈ 3.28 µM) | 0.25 (≈ 0.41 µM) | 0.5 (≈ 0.82 µM) |
| CO[C@H]1CN(CC=C(C)C)C[C@H](OCC23C[C@@H]4[C@H](C)CC[C@H]4C4(C=O)CC2C=C(C(C)C)C34C(=O)O)O[C@@H]1C (stereo not given in full) | > 16 | 0.25 (≈ 0.46 µM) | 2 | 0.5 (≈ 0.92 µM) | 0.125 (≈ 0.23 µM) | 1 | 0.25 (≈ 0.46 µM) | > 16 | > 16 | 2 (≈ 3.68 µM) | 16 (≈ 29.4 µM) |
| CO[C@H]1CN(CC=C(Cl)Cl)C[C@H](OCC23C[C@@H]4[C@H](C)CC[C@H]4C4(C=O)CC2C=C(C(C)C)C34C(=O)O)O[C@@H]1C (stereo not given in full) | > 16 | ≤ 0.031 | 2 | 0.063 (≈ 0.108 µM) | ≤ 0.031 | 1 | ≤ 0.031 | > 16 | 8 (≈ 13.7 µM) | 0.5 (≈ 0.855 µM) | 1 (≈ 1.71 µM) |
| CO[C@H]1CN(Cc2ccccc2)C[C@H](OCC23C[C@@H]4[C@H](C)CC[C@H]4C4(C=O)CC2C=C(C(C)C)C34C(=O)O)O[C@@H]1C (stereo not given in full) | > 32 | ≤ 0.063 | 1 | ≤ 0.063 | ≤ 0.063 | 0.5 | 0.125 (≈ 0.221 µM) | > 32 | 4 (≈ 7.07 µM) | 0.25 (≈ 0.442 µM) | 0.5 (≈ 0.884 µM) |
| COc1ccc(CN2C[C@H](OCC34C[C@@H]5[C@H](C)CC[C@H]5C5(C=O)CC3C=C(C(C)C)C45C(=O)O)O[C@H](C)[C@@H](OC)C2)cc1 (stereo not given in full) | > 32 | ≤ 0.063 | 1 | ≤ 0.063 | ≤ 0.063 | 0.5 | ≤ 0.063 | > 32 | 2 (≈ 3.36 µM) | 0.25 (≈ 0.42 µM) | 0.25 (≈ 0.42 µM) |
| CO[C@H]1CN(Cc2ccc(SC)cc2)C[C@H](OCC23C[C@@H]4[C@H](C)CC[C@H]4C4(C=O)CC2C=C(C(C)C)C34C(=O)O)O[C@@H]1C (stereo not given in full) | > 16 | 0.063 (≈ 0.103 µM) | 4 | 0.125 (≈ 0.204 µM) | ≤ 0.031 | 2 | 0.063 (≈ 0.103 µM) | > 16 | > 16 | 0.5 (≈ 0.817 µM) | 2 (≈ 3.27 µM) |
| CC(C)C1=CC2CC3(C=O)[C@@H]4CC[C@@H](C)[C@H]4CC2(CSC2CCCCC2)C13C(=O)O (stereo not given in full) | > 8 | 0.031 (≈ 0.072 µM) | 8 | 0.125 (≈ 0.29 µM) | ≤ 0.016 | 4 | 0.063 (≈ 0.146 µM) | > 8 | > 8 | 2 (≈ 4.64 µM) | 0.031 (≈ 0.072 µM) |
| C/C=C/C=C\C(=O)O[C@H]1[C@H](O)[C@H](OCC23C[C@@H]4[C@H](C)CC[C@H]4C4(C=O)CC2C=C(C(C)C)C34C(=O)O)O[C@H](C)[C@H]1OC (stereo not given in full) | > 4 | 0.5 (≈ 0.852 µM) | 4 | 0.5 (≈ 0.852 µM) | 0.25 (≈ 0.426 µM) | – | 0.5 (≈ 0.852 µM) | > 4 | 0.25 (≈ 0.426 µM) | 0.5 (≈ 0.852 µM) | > 4 |
| CO[C@H]1CN(Cc2ccc(C)cc2)C[C@H](OCC23C[C@@H]4[C@H](C)CC[C@H]4C4(C=O)CC2C=C(C(C)C)C34C(=O)O)O[C@@H]1C (stereo not given in full) | > 16 | 0.063 (≈ 0.109 µM) | 8 | 0.125 (≈ 0.216 µM) | ≤ 0.031 | 2 | 0.125 (≈ 0.216 µM) | > 16 | > 16 | 1 (≈ 1.72 µM) | 2 (≈ 3.45 µM) |
| CO[C@H]1CN(Cc2ccc(C#N)cc2)C[C@H](OCC23C[C@@H]4[C@H](C)CC[C@H]4C4(C=O)CC2C=C(C(C)C)C34C(=O)O)O[C@@H]1C (stereo not given in full) | > 16 | 0.063 (≈ 0.107 µM) | 2 | 0.063 (≈ 0.107 µM) | ≤ 0.031 | 1 | 0.063 (≈ 0.107 µM) | > 16 | 8 (≈ 13.5 µM) | 0.5 (≈ 0.846 µM) | 2 (≈ 3.39 µM) |
| C=C(Br)CN1C[C@H](OCC23C[C@@H]4[C@H](C)CC[C@H]4C4(C=O)CC2C=C(C(C)C)C34C(=O)O)O[C@H](C)[C@@H](OC)C1 (stereo not given in full) | > 16 | 0.031 (≈ 0.0521 µM) | 1 | 0.031 (≈ 0.0521 µM) | 0.016 (≈ 0.0269 µM) | 0.5 | 0.031 (≈ 0.0521 µM) | > 16 | 0.25 (≈ 0.42 µM) | 0.125 (≈ 0.21 µM) | 0.25 (≈ 0.42 µM) |
| COc1cccc(CN2C[C@H](OCC34C[C@@H]5[C@H](C)CC[C@H]5C5(C=O)CC3C=C(C(C)C)C45C(=O)O)O[C@H](C)[C@@H](OC)C2)c1 (stereo not given in full) | > 16 | 0.063 (≈ 0.106 µM) | 2 | 0.125 (≈ 0.21 µM) | ≤ 0.031 | 2 | 0.063 (≈ 0.106 µM) | > 16 | 2 (≈ 3.36 µM) | 0.5 (≈ 0.839 µM) | 8 (≈ 13.4 µM) |
| CO[C@H]1CN(Cc2ccc(C(F)(F)F)cc2)C[C@H](OCC23C[C@@H]4[C@H](C)CC[C@H]4C4(C=O)CC2C=C(C(C)C)C34C(=O)O)O[C@@H]1C (stereo not given in full) | > 32 | 0.5 (≈ 0.789 µM) | 32 | 1 (≈ 1.58 µM) | 0.25 (≈ 0.394 µM) | 16 | 0.5 (≈ 0.789 µM) | > 32 | > 32 | 2 (≈ 3.16 µM) | 8 (≈ 12.6 µM) |
| CO[C@H]1CN(Cc2ccc(Cl)cc2)C[C@H](OCC23C[C@@H]4[C@H](C)CC[C@H]4C4(C=O)CC2C=C(C(C)C)C34C(=O)O)O[C@@H]1C (stereo not given in full) | > 32 | ≤ 0.063 | 8 | ≤ 0.063 | ≤ 0.063 | 4 | ≤ 0.063 | > 32 | 4 (≈ 6.66 µM) | 0.5 (≈ 0.833 µM) | 1 (≈ 1.67 µM) |
| C=C(Cl)CN1C[C@H](OCC23C[C@@H]4[C@H](C)CC[C@H]4C4(C=O)CC2C=C(C(C)C)C34C(=O)O)O[C@H](C)[C@@H](OC)C1 (stereo not given in full) | > 16 | 0.031 (≈ 0.0563 µM) | 0.5 | 0.031 (≈ 0.0563 µM) | 0.016 (≈ 0.0291 µM) | 0.5 | 0.031 (≈ 0.0563 µM) | 16 (≈ 29.1 µM) | 0.125 (≈ 0.227 µM) | 0.25 (≈ 0.454 µM) | 0.125 (≈ 0.227 µM) |
| C=C(Cl)CN1C[C@H](OCC23C[C@@H]4[C@H](C)CC[C@H]4C4(C=O)CC2C=C(C(C)C)C34C(=O)O)O[C@H](C)C1 (stereo not given in full) | > 16 | 0.031 (≈ 0.0613 µM) | 0.5 | 0.031 (≈ 0.0613 µM) | 0.016 (≈ 0.0316 µM) | 0.25 | 0.031 (≈ 0.0613 µM) | 8 (≈ 15.8 µM) | 16 (≈ 31.6 µM) | 0.125 (≈ 0.247 µM) | 0.125 (≈ 0.247 µM) |
| C=C(CF)CN1C[C@H](OCC23C[C@@H]4[C@H](C)CC[C@H]4C4(C=O)CC2C=C(C(C)C)C34C(=O)O)O[C@H](C)[C@@H](OC)C1 (stereo not given in full) | > 16 | ≤ 0.031 | 0.5 | ≤ 0.031 | ≤ 0.031 | 0.5 | ≤ 0.031 | > 16 | 0.25 (≈ 0.456 µM) | 0.25 (≈ 0.456 µM) | 0.5 (≈ 0.913 µM) |
| CO[C@H]1CN(CC2=CCCCC2)C[C@H](OCC23C[C@@H]4[C@H](C)CC[C@H]4C4(C=O)CC2C=C(C(C)C)C34C(=O)O)O[C@@H]1C (stereo not given in full) | > 16 | 0.125 (≈ 0.219 µM) | 8 | 0.125 (≈ 0.219 µM) | 0.063 (≈ 0.111 µM) | 4 | 0.125 (≈ 0.219 µM) | > 16 | 8 (≈ 14 µM) | 1 (≈ 1.76 µM) | 4 (≈ 7.02 µM) |
| C=CCN1C[C@H](OCC23C[C@@H]4[C@H](C)CC[C@H]4C4(C=O)CC2C=C(C(C)C)C34C(=O)O)O[C@H](C)[C@@H](OC)C1 (stereo not given in full) | > 16 | 0.063 (≈ 0.122 µM) | 0.25 | 0.063 (≈ 0.122 µM) | 0.031 (≈ 0.0601 µM) | 0.25 | 0.063 (≈ 0.122 µM) | > 16 | > 16 | 0.5 (≈ 0.97 µM) | 0.25 (≈ 0.485 µM) |
| C=CCCN1C[C@H](OCC23C[C@@H]4[C@H](C)CC[C@H]4C4(C=O)CC2C=C(C(C)C)C34C(=O)O)O[C@H](C)[C@@H](OC)C1 (stereo not given in full) | > 16 | 0.125 (≈ 0.236 µM) | – | 0.25 (≈ 0.472 µM) | 0.063 (≈ 0.119 µM) | – | 0.125 (≈ 0.236 µM) | > 16 | > 16 | 1 (≈ 1.89 µM) | 4 (≈ 7.55 µM) |
| OC(Cn1cncn1)(Cn1cncn1)c1ccc(F)cc1F [FLUCONAZOLE] | – | – | – | 4 (≈ 13.1 µM) | – | – | 4 (≈ 13.1 µM) | – | – | – | – |
